# Measurements published in article PMC11704051 (Nature Communications, 2025).
# Where “and” joins values, the source holds several entries; their conditions need not be identical. Identical values can stand only once.
# Tests used:
# [1] = test system: MTAP-deleted urothelial cancer and lung cancer; conditions: cited from earlier work
# SDMA residues = assay: SDMA by IHC; format: in vivo, human; conditions: NSCLC patient, 50 mg QD
# How it was run: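 Paired core-needle biopsies (archival or fresh) were taken at screening/baseline and at the end of cycle 1. Tissue was fixed in 10% […] buffered formalin and paraffin-embedded. H&E confirmed tumour content, and SDMA in tumour cells was scored by IHC as an H-score. Paired comparison used a two-sided Wilcoxon matched-pairs test.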
# UGT1A1 = conditions: known potential; cited from earlier work
# SAM = assay: Plasma SAM concentration; format: in vivo, human
# How it was run: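 Plasma SAM was quantified by LC-MS/MS. Baseline blood was drawn twice at screening and before the single oral dose on C0D-3. At steady state (C1D15) sampling was pre-dose and 0.5, 1, 2, 3, 4, 6, 8 and 24 h post-dose, with daily oral dosing at 50–400 mg QD or 200 mg BID. The read-out was percent change from baseline.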
# [2] = Plasma pharmacokinetics of AG-270/S095033; format: in vivo, human
# MTAP-null tumors = conditions: cited from earlier work
# [3] = test system: MTAP-deleted cancer cell lines; conditions: multiple MTAP-deleted cancer cell lines; cited from earlier work
# methionine = assay: Plasma methionine concentration; format: in vivo, human; conditions: steady state (C1D15)
# OATP1B1 = conditions: known potential; cited from earlier work
# mouse = mouse GLP toxicology study, non-tolerated doses; cited from earlier work
# [4] = test system: patients with advanced malignancies; assay: Phase 1 trial: safety and tolerability; format: in vivo, human; conditions: for DLT: cycle 1; for Patients with any TRAE / TRAE Anemia / TRAE Blood bilirubin increased/hyperbilirubinemia / TRAE Diarrhea / TRAE Fatigue / TRAE Nausea / TRAE Rash (rash, rash macular, rash maculo-popular) / TRAE Thrombocytopenia /platelet count decrease: n = 40
# How it was run: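 Monitoring covered AEs graded by NCI-CTCAE v4.03, SAEs, laboratory values, clinical examinations, vital signs, ECOG status, ophthalmology and ECG. DLTs were assessed over cycle 1 (28 days) of oral single-agent dosing (50–400 mg QD, 200 mg BID). Escalation used a two-parameter BLRM with EWOC: reference 650 mg total daily dose, target DLT interval [0.16, 0.33], <25% chance of excessive toxicity, increments ≤100%.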
# [5] = test system: advanced solid tumors with homozygous deletion of CDKN2A/MTAP and/or loss of MTAP protein; assay: Phase 1 trial: antitumor activity by RECIST v1.1, treatment duration; format: in vivo, human
# How it was run: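 Adults with advanced solid tumour or lymphoma (homozygous CDKN2A and/or MTAP deletion by local FISH or sequencing, and/or central MTAP IHC with ≤20% positive tumour cells) took test compound orally on an empty stomach. Dosing was 50–400 mg QD or 200 mg BID: a single dose on C0D-3, then daily from C1D1 in 28-day cycles until progression or toxicity. Local investigators scored response by RECIST v1.1 (Lugano for lymphoma).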
# [6] = monotherapy expansion, MTAP-deleted urothelial cancer and lung cancer
smiles,measurement,setting,value
Nc1nc(=O)n(-c2ccccc2Cl)c2nc(C(F)(F)F)ccc12 [IDE397],Patients achieving a PR,"[1]; Phase 2 expansion, squamous NSCLC and bladder cancer",two out of eight patients
same,Disease control rate,[1]; [6],~ 94%
same,Overall response rate,[1]; [6],~ 39%
same,ctDNA molecular response rate,[1]; [6],~ 81%
COc1ccc(-c2c(Nc3ccccn3)[nH]c3c(C4=CCCCC4)c(-c4ccccc4)nn3c2=O)cc1 [AG-270/S095033],SDMA reduction after 1 cycle of treatment,SDMA residues,39%
same,Inhibition of UGT1A1,UGT1A1,inhibit
same,Mean reduction from baseline plasma SAM concentration,"SAM; C1D15, 400 mg QD",~ 54%
same,"Decrease of plasma SAM concentration from baseline, range across doses","SAM; C1D15, 50–200 mg QD and 200 mg BID",65–70%
same,Increase of plasma concentrations with dose,[2]; 50 mg to 200 mg,dose-proportional manner from 50 mg to 200 mg
same,Exposure relative to dose,[2]; 400 mg QD,less than dose proportional
same,Cmax,"[2]; human, plasma, oral, Geometric mean Cmax, range across the dosing cohorts, C1D15",1710 to 13600 ng/mL
same,half-life,"[2]; human, plasma, oral, Geometric mean accumulation-based (effective) half-life (T½eff), range, C1D15, 50 to 200 mg QD and 200 mg BID",43 to 99 h
same,Tmax,"[2]; human, plasma, oral, Median Tmax, range across the dosing cohorts, C1D15",1 to 6 h
same,half-life,"[2]; human, plasma, oral, Median terminal half-life (t½), range across the tested doses",16 to 38 h
same,Time at which steady-state was achieved (mean plasma trough concentrations),[2]; most of the cohorts,≤ 15 days
same,Effect on SAM levels,MTAP-null tumors; mice bearing MTAP-null tumors,reduce the levels of SAM in both plasma and tumor tissue
same,Effect on tumor growth,MTAP-null tumors; mice bearing MTAP-null tumors,inhibit tumor growth in a dose- and drug exposure-dependent manner
same,Reduction in plasma SAM concentration associated with maximum tumor growth inhibition,MTAP-null tumors; preclinical models,60–80%
same,Effect on cell proliferation,[3],robust decrease in cell proliferation
same,Change in plasma methionine concentrations,methionine,increases in methionine concentrations in a drug exposure-dependent manner up to 200 mg QD
same,Inhibition of hepatocyte transporter OATP1B1,OATP1B1,inhibit
same,Retinal finding,mouse,non-reversible retinal atrophy at non-tolerated doses
same,Patients with dose-limiting ≥grade 3 / acute liver injury,[4]; 200 mg BID,two patients
same,Severity of thrombocytopenia,[4]; 200 mg BID,Higher grade thrombocytopenia
same,DLT,[4]; 1 patient at 100 mg QD,Grade 2 hypersensitivity reaction
same,DLT,[4]; 1 patient at 150 mg QD,Grade 3 hyperbilirubinemia and Grade 3 maculo-papular rash
same,DLT,[4]; 1 patient at 200 mg QD,Grade 3 neutrophil count decreased
same,Patients who experienced a TEAE of Grade ≥3,[4]; 40 patients,67.5%
same,Patients with AEs leading to permanent treatment discontinuation,[4]; 40 patients,5.0%
same,Patients with TRAEs of Grade ≥3,[4]; 40 patients,17.5%
same,Patients with at least one DLT during cycle 1,[4]; 40 patients,10%
same,Patients with fatal SAEs (none related to treatment),[4]; 40 patients,5.0%
same,Patients with serious adverse events (SAEs) regardless of relationship,[4]; 40 patients,57.5%
same,Patients with worst post-baseline ECOG score of 2,[4]; 40 patients,20.0%
same,Patients with worst post-baseline ECOG score of 3,[4]; 40 patients,2.5%
same,SAE abdominal pain,[4]; 40 patients,5.0%
same,SAE liver injury,[4]; 40 patients,5.0%
same,SAE pancreatitis,[4]; 40 patients,5.0%
same,SAE sepsis,[4]; 40 patients,5.0%
same,SAE tumor pain,[4]; 40 patients,5.0%
same,TEAE non-serious blurred vision (not related to treatment),[4]; 40 patients,5%
same,TEAE non-serious supraventricular tachycardia,[4]; 40 patients,2.5%
same,TEAE non-serious tachycardia,[4]; 40 patients,5%
same,TEAE optic disc hemorrhage (not related to treatment),[4]; 40 patients,2.5%
same,TEAE retinal hemorrhage (not related to treatment),[4]; 40 patients,2.5%
same,TEAE serious atrial fibrillation,[4]; 40 patients,2.5%
same,TEAE serious electrocardiogram T wave inversion,[4]; 40 patients,2.5%
same,TEAE serious sinus tachycardia,[4]; 40 patients,2.5%
same,"TRAE blood bilirubin increase, any grade",[4]; 40 patients,15%
same,"TRAE hyperbilirubinemia, any grade",[4]; 40 patients,12.5%
same,"TRAE thrombocytopenia, any grade",[4]; 40 patients,10%
same,Patients with any TRAE,[4]; All Grades,28 n (%) and 28 (70.0) n (%)
same,TRAE Anemia,[4]; All Grades,4 n (%) and 4 (10.0) n (%)
same,TRAE Blood bilirubin increased/hyperbilirubinemia,[4]; All Grades,10 n (%) and 10 (25.0) n (%)
same,TRAE Diarrhea,[4]; All Grades,3 (7.5) n (%)
same,TRAE Fatigue,[4]; All Grades,10 n (%) and 10 (25.0) n (%)
same,TRAE Nausea,[4]; All Grades,3 (7.5) n (%)
same,"TRAE Rash (rash, rash macular, rash maculo-popular)",[4]; All Grades,6 (15.0) n (%)
same,TRAE Thrombocytopenia /platelet count decrease,[4]; All Grades,7 (17.5) n (%)
same,Patients with any TRAE,[4]; Grade 1,10 (25.0) n (%)
same,TRAE Anemia,[4]; Grade 1,1 (2.5) n (%)
same,TRAE Blood bilirubin increased/hyperbilirubinemia,[4]; Grade 1,1 (2.5) n (%)
same,TRAE Diarrhea,[4]; Grade 1,2 (5.0) n (%)
same,TRAE Fatigue,[4]; Grade 1,3 (7.5) n (%)
same,TRAE Nausea,[4]; Grade 1,3 (7.5) n (%)
same,"TRAE Rash (rash, rash macular, rash maculo-popular)",[4]; Grade 1,3 (7.5) n (%)
same,TRAE Thrombocytopenia /platelet count decrease,[4]; Grade 1,2 (5.0) n (%)
same,Patients with any TRAE,[4]; Grade 2,11 (27.5) n (%)
same,TRAE Anemia,[4]; Grade 2,2 (5.0) n (%)
same,TRAE Blood bilirubin increased/hyperbilirubinemia,[4]; Grade 2,6 (15.0) n (%)
same,TRAE Diarrhea,[4]; Grade 2,1 (2.5) n (%)
same,TRAE Fatigue,[4]; Grade 2,7 (17.5) n (%)
same,TRAE Nausea,[4]; Grade 2,0 n (%)
same,"TRAE Rash (rash, rash macular, rash maculo-popular)",[4]; Grade 2,1 (2.5) n (%)
same,TRAE Thrombocytopenia /platelet count decrease,[4]; Grade 2,2 (5.0) n (%)
same,Patients with any TRAE,[4]; Grade 3,6 (15.0) n (%)
same,TRAE Anemia,[4]; Grade 3,1 (2.5) n (%)
same,TRAE Blood bilirubin increased/hyperbilirubinemia,[4]; Grade 3,4 (10.0) n (%)
same,TRAE Diarrhea,[4]; Grade 3,0 n (%)
same,TRAE Fatigue,[4]; Grade 3,0 n (%)
same,TRAE Nausea,[4]; Grade 3,0 n (%)
same,"TRAE Rash (rash, rash macular, rash maculo-popular)",[4]; Grade 3,2 (5.0) n (%)
same,TRAE Thrombocytopenia /platelet count decrease,[4]; Grade 3,3 (7.5) n (%)
same,Patients with any TRAE,[4]; Grade 4,1 (2.5) n (%)
same,TRAE Anemia,[4]; Grade 4,0 n (%)
same,TRAE Blood bilirubin increased/hyperbilirubinemia,[4]; Grade 4,0 n (%)
same,TRAE Diarrhea,[4]; Grade 4,0 n (%)
same,TRAE Fatigue,[4]; Grade 4,0 n (%)
same,TRAE Nausea,[4]; Grade 4,0 n (%)
same,"TRAE Rash (rash, rash macular, rash maculo-popular)",[4]; Grade 4,0 n (%)
same,TRAE Thrombocytopenia /platelet count decrease,[4]; Grade 4,0 n (%)
same,Treatment-related increases in transaminases,[4]; between the 100 mg and 400 mg dose levels,Low grade (Grade 1–2)
same,Severity of thrombocytopenia,[4]; doses between 100 and 200 mg QD,largely Grade 1–2
same,Effect on ECG parameters,[4]; in vivo,no discernable effect
same,Time to resolution of erythematous rashes after stopping treatment,[4]; in vivo,≤ 1 week
same,Patients with PR interval >200 ms,[4]; maximum post-baseline value,10.0%
same,Patients with QRS duration >120 ms,[4]; maximum post-baseline value,7.5%
same,Patients with QT/QTc interval >450 ms,[4]; maximum post-baseline value,15.0%
same,Patients with QT/QTc interval increase from baseline >30 ms,[4]; maximum post-baseline value,10.0%
same,Patients with any TEAE,[4]; n=40,40 N (%)
same,TEAE Blood bilirubin increased,[4]; n=40,9 N (%)
same,TEAE Decreased appetite,[4]; n=40,8 N (%)
same,TEAE Diarrhoea,[4]; n=40,8 N (%)
same,TEAE Dyspnoea,[4]; n=40,8 N (%)
same,TEAE Fatigue,[4]; n=40,17 N (%)
same,TEAE Nausea,[4]; n=40,13 N (%)
same,≥ Grade 3 TEAE Bilirubin increased,[4]; n=40,4 N (%)
same,Treatment-related clinically significant retinopathy,[4]; ophthalmologic examinations at screening and during treatment,No treatment-related events of clinically significant retinopathy were reported
same,Maximum tolerated dose (MTD),"[4]; oral, 28-day cycles",200 mg QD
same,Increases in unconjugated bilirubin,"[4]; patients, across doses","Asymptomatic, exposure-dependent and reversible increases in unconjugated bilirubin were observed starting at 100 mg QD"
same,Patients with SD for 4 months or longer,[5]; 40 patients,12.5%
same,Disease control rate (CR+PR+SD≥16 weeks),"[5]; 40 patients, 95%–CI 7.3, 32.8",17.5%
same,BOR Not evaluable (NE),[5]; Total (n=40),7 n (%)
same,BOR Partial response (PR),[5]; Total (n=40),2 n (%)
same,Duration of partial response,"[5]; patient, sex cord stromal cell cancer, 100 mg QD",28 months
